iPSC survival up = enhancers of single-cell hiPSC survival, primary screen, ATPlite luminescence; 100% = ROCK inhibitor wells, 0% = DMSO; survival enhancement, % at 20 µM; 360,000 tested, 0.044% active; AID 602274, 2012; in the data active = survival enhancement above about 18%;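 note: cells exposed to compounds for 16 hours before the ATP read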
MT1-MMP act inh = blockers of MT1-MMP proenzyme processing, primary screen, HT1080 RFP-PRO-GFP cells, GFP/RFP fluorescence; GFP/RFP ratio fluorescence, overnight; percent of plate control window, DMSO zero; GFP/RFP ratio change, % at 20 µM; 360,000 tested, 0.061% active;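 active = GFP/RFP ratio change of at least 30% with cell ATP level not reduced by more than half and red fluorescence within 50% of control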
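Assay system: RFP-PRO-GFP reporter HT1080 cells; read-out basis: GFP/RFP fluorescence ratio; benchmarks: DMSO wells and RFP-L50D-GFP cells; doses: 20 µM single dose, 1% DMSO; schedule: overnight cell settling, then overnight compound exposure, 37 °C, 5% CO2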
SKN-1 block = suppressors of acrylamide-induced Pgst-4::GFP reporter in worms, primary screen, SKN-1 inhibitor project, whole organism, uHTS, GFP/RFP fluorescence ratio, strain VP596. inhibition, % at 21.8 µM. C. elegans VP596 Pgst-4::GFP/RFP ratio, 24 h. 360,000 tested, 0.49% active. AID 624304, 2012;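 active = interference check ratio from 0.5 to 1.5 plus GFP to RFP signal ratio inhibition reaching or exceeding a fixed threshold, cut at about 30% in these data, passing the limit was not always enough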
Tb MetRS inh = T. brucei MetRS inhibitors, primary screen, biochemical, luminescence; methionyl-tRNA synthetase (Trypanosoma brucei brucei); purified T. brucei MetRS, ATP depletion, Kinase-Glo luminescence; inhibition, % at 11.9 µM; 360,000 tested, 0.4% active;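 active = inhibition above a per-plate cutoff of the control wells' mean inhibition plus 3 SD, cut at about 5.5% in these data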;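 note: 0% = DMSO wells median and 100% = median of wells with control inhibitor compound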
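System: purified T. brucei MetRS enzyme / Detection: Kinase-Glo luciferase luminescence reporting remaining unconsumed ATP / Medium: HEPES buffer with MgCl2, KCl, DTT, spermine, BSA, pyrophosphatase / Replication: singlicate, one well per compound / Evaluation: percent inhibition relative to median high and low control wells / Schedule: 2 h aminoacylation at 25 °C after 15 min preincubation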
E coli Lon inh = inhibitors of E. coli Lon protease, primary screen, biochemical, fluorescence polarization | inhibition, % at 7.94 µM | purified E. coli Lon protease | P0A9M0 | 360,000 tested, 0.42% active; in the data active = inhibition above about 13%, passing the limit was not always enough;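 note: 0% = enzyme with probe and DMSO and 100% = no enzyme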
PREPL inhibitor = PREPL enzyme inhibitors, primary screen, biochemical, fluorescence polarization; recombinant PREPL, fluorescence polarization activity-based probe; 320,000 tested, 0.68% active; Prolyl endopeptidase-like (Homo sapiens), Q4J6C6; inhibition, % at 5.96 µM; in the data active = inhibition above about 43%;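 note: 0% = enzyme with DMSO and 100% = wells lacking enzyme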
Target sequence (Q4J6C6 whole entry, looked up): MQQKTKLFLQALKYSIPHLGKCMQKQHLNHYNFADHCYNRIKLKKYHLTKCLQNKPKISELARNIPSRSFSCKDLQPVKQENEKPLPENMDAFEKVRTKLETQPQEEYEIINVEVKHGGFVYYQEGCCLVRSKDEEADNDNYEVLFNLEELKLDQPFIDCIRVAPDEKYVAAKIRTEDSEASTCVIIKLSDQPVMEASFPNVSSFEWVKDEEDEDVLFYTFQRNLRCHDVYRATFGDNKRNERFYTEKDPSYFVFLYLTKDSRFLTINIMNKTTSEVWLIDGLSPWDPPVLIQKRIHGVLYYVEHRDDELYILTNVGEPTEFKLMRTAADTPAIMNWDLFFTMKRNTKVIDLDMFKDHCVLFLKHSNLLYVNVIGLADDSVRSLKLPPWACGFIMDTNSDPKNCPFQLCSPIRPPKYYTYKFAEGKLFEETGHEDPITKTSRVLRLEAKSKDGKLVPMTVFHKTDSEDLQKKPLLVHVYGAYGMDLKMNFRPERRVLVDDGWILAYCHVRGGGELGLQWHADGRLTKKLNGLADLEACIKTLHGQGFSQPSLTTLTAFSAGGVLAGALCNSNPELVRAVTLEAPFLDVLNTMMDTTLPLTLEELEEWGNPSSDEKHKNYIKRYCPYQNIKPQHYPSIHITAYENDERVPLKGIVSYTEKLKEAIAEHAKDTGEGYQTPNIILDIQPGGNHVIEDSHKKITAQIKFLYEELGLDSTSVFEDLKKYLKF
eLon confirm = E. coli Lon protease inhibitor retest, confirmation, biochemical, fluorescence polarization; inhibition, % at 7.94 µM; purified E. coli Lon; shares compounds with E coli Lon inh; 1,400 tested, 31% active; AID 602230, 2012; in the data active = inhibition above about 16%;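 note: 0% = enzyme with probe and DMSO and 100% = no enzyme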
An asterisk follows results filed as active. Hits are enriched below; roughly 1.8% of the tested compounds scored in any of these assays.

Results for Nc1ccc2nc3c(=O)n(CCc4ccccc4)c(=O)[nH]c3nc2c1 ?
iPSC survival up: 0; MT1-MMP act inh: -142; SKN-1 block: -23; Tb MetRS inh: 2; E coli Lon inh: 191*; PREPL inhibitor: 21; eLon confirm: 132*

Results for COc1ccc(C(=O)Nc2nnc(Cc3ccc(OC)c(OC)c3)s2)c(OC)c1 ?
iPSC survival up: 0; MT1-MMP act inh: 12; SKN-1 block: 8; Tb MetRS inh: -1; E coli Lon inh: 2; PREPL inhibitor: -23

How did COc1ccc(N2CCN(c3cc(C(=O)Nc4cc(OC)c(OC)c(OC)c4)ncn3)CC2)cc1OC do in these assays?
iPSC survival up: 5; MT1-MMP act inh: 5; SKN-1 block: 12; Tb MetRS inh: 1; E coli Lon inh: 12*; eLon confirm: 1

How did Cn1c(=O)c2c(nc(NCc3ccco3)n2CCc2ccccc2)n(C)c1=O do in these assays?
iPSC survival up: 4; MT1-MMP act inh: 5; SKN-1 block: 8; Tb MetRS inh: 0; E coli Lon inh: -5; PREPL inhibitor: 1

What do the screens show for `COC(=O)c1ccc(CSc2nc(N)cc(N)n2)cc1`?
iPSC survival up: -3; MT1-MMP act inh: 4; SKN-1 block: 14; Tb MetRS inh: 0; E coli Lon inh: -5; PREPL inhibitor: -3

How did NNC(=O)CNC(=O)C12CC3CC(CC(C3)C1)C2 do in these assays?
iPSC survival up: 1; MT1-MMP act inh: 1; SKN-1 block: 5; Tb MetRS inh: 2; E coli Lon inh: 17*; PREPL inhibitor: 0; eLon confirm: -7

How did COc1ccc(-c2nnc(SCC(=O)N3CCOCC3)o2)cc1OC do in these assays?
iPSC survival up: -1; MT1-MMP act inh: -1; SKN-1 block: 22; Tb MetRS inh: 0; E coli Lon inh: 14*; PREPL inhibitor: 15; eLon confirm: 2

What do the screens show for `S=C(NCc1ccccn1)Nc1cccc(Cl)c1`?
iPSC survival up: -2; MT1-MMP act inh: -7; SKN-1 block: 13; Tb MetRS inh: 1; E coli Lon inh: -1; PREPL inhibitor: -1

How did CCc1ccc(NC(=O)CSCc2nc(N)nc(Nc3ccccc3CC)n2)cc1 do in these assays?
iPSC survival up: 2; MT1-MMP act inh: 3; SKN-1 block: 2; Tb MetRS inh: 0; E coli Lon inh: -9; PREPL inhibitor: 1

Results for C#CCOCCOCCOCCNc1nc(N2CCN(C(=O)[C@H](CCCCN)n3cc([C@@H](N)CC(C)C)nn3)CC2)nc(N2CCN(C(=O)[C@H](Cc3ccc(O)cc3)n3cc([C@@H](N)CC(C)C)nn3)CC2)n1 ?
PREPL inhibitor: 18

What do the screens show for `c1cc(-c2cc3nc(NC4CCCCC4)ccn3n2)ccc1OCCN1CCOCC1`?
iPSC survival up: 5; MT1-MMP act inh: 4; SKN-1 block: 8; Tb MetRS inh: 0; E coli Lon inh: -1

Results for CC1=C(C(=O)c2ccccc2)C(c2cccc([N+](=O)[O-])c2)NC(=S)N1 (centres undefined) ?
iPSC survival up: 0; MT1-MMP act inh: -2; SKN-1 block: 7; Tb MetRS inh: 0; E coli Lon inh: 26*; PREPL inhibitor: -2; eLon confirm: 1

How did FC(F)(F)c1cccc(-n2cccc2/C=N/n2cnnc2)c1 do in these assays?
iPSC survival up: -2; MT1-MMP act inh: 1; SKN-1 block: 0; Tb MetRS inh: -1; E coli Lon inh: -5; PREPL inhibitor: -6

What do the screens show for `COc1ccc(C(C(=O)NC2CCCCC2)N(C(=O)c2sc(C)nc2C)c2ccc(C(C)=O)cc2)cc1` (centres undefined)?
iPSC survival up: 0; MT1-MMP act inh: 0; SKN-1 block: 0; Tb MetRS inh: -1; E coli Lon inh: -7; PREPL inhibitor: -1

What do the screens show for `Cc1[nH]c2ccccc2c1/C=N\NC(=O)c1ccco1`?
iPSC survival up: 0; MT1-MMP act inh: 3; SKN-1 block: 3; Tb MetRS inh: -1; E coli Lon inh: 159*; eLon confirm: -2

Results for CN1CCc2c(n(CC(O)CNCc3ccccc3)c3ccccc23)C1=O (centres undefined) ?
iPSC survival up: 1; MT1-MMP act inh: -3; SKN-1 block: 6; Tb MetRS inh: 0; E coli Lon inh: -1; PREPL inhibitor: 31

How did Cc1cccc(N2CCN(C(=S)Nc3ccc4nc(N5CCN(C)CC5)cc(C)c4c3)CC2)c1C do in these assays?
iPSC survival up: -1; MT1-MMP act inh: -11; SKN-1 block: 20; Tb MetRS inh: 1; E coli Lon inh: 5

How did c1ccc(C2(Cn3ccc4ccccc43)OCCO2)cc1 do in these assays?
iPSC survival up: -1; MT1-MMP act inh: -6; SKN-1 block: 44*; Tb MetRS inh: 0; E coli Lon inh: 25*; PREPL inhibitor: -1; eLon confirm: 4

How did O=C(/C=C/c1ccc(Cl)cc1)NC(=S)Nc1ccccc1C(=O)O do in these assays?
iPSC survival up: 1; MT1-MMP act inh: 5; SKN-1 block: -2; Tb MetRS inh: -1; E coli Lon inh: 17*; PREPL inhibitor: 9; eLon confirm: -7

Results for COc1cccc(CN2CC(C(=O)N(C)Cc3nc4ccc(F)cc4[nH]3)CCC2=O)c1 (centres undefined) ?
iPSC survival up: 0; MT1-MMP act inh: -9; SKN-1 block: -1; Tb MetRS inh: 1; E coli Lon inh: 69*; PREPL inhibitor: 6; eLon confirm: -19

Results for Cc1ccc(NC(=O)CCN2C(=O)C3CCCCC3C2=O)cc1[N+](=O)[O-] (centres undefined) ?
iPSC survival up: 0; MT1-MMP act inh: 1; SKN-1 block: 14; Tb MetRS inh: 0; E coli Lon inh: -5; PREPL inhibitor: 0

How did CC(C)N(C(=S)Nc1ccc(S(=O)(=O)N2CCOCC2)cc1)c1ccccc1 do in these assays?
iPSC survival up: -2; MT1-MMP act inh: 1; SKN-1 block: 5; Tb MetRS inh: 0; E coli Lon inh: -1; PREPL inhibitor: -8

How did O=C1NC2(CCN(Cc3ccccc3)CC2)Oc2ccccc21 do in these assays?
iPSC survival up: -2; MT1-MMP act inh: 2; SKN-1 block: -4; Tb MetRS inh: 0; E coli Lon inh: -3; PREPL inhibitor: -3

Screening results from PubChem.
